ChEMBL document CHEMBL2157962, “A fluorous and click approach for screening potential PET probes: Evaluation of potential hypoxia biomarkers” (Bioorg Med Chem, 2012)

Tests used:
[1] = 1-Octanol-phosphate buffer partition coefficient, log P of the compound at pH 7.4 after 30 mins by shake-flask method; assay type: physicochemical
Method in brief: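 Shake-flask: about 0.01–0.1 mg/mL compound shaken in 1-octanol and 50 mM phosphate buffer (pH 7.4) for 30 min at room temperature. Equal amounts of each phase quantified by HPLC UV absorbance (C18, isocratic ethanol:water). Triplicate, mean ± SD.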

[2] = Drug metabolism of the compound assessed as reduction rate assessed per unit of enzyme in anoxic conditions in presence of bovine milk xanthine oxidase; assay type: physicochemical; conditions: cattle
Method in brief: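 Xanthine oxidase in PBS (0.118 unit) added to 0.29 mM xanthine (reducing substrate) plus 0.12 mM nitroaromatic (oxidizing substrate) in 50 mM PBS pH 7.5 at 37 °C. Solutions argon-degassed 20 min; sealed cuvette. Rate taken from initial absorbance loss at λmax (>325 nm) or at the 249 nm isosbestic point, converted to nmol/min via extinction coefficients. Triplicate, mean ± SD.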

[3] = tested on: MCF7; test: Drug uptake in human MCF7 cells at 0.5 to 1.0 MBq/mL after 1 hr in normoxic condition by gamma counting; assay type: ADME, cell-based; conditions: mcf7, 1 h
Method in brief: (§1)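 MCF-7 cells in RPMI 1640 with 10% FBS were seeded at 100,000 cells/well and grown 24 h, then held 4 h normoxic (5% CO2) or hypoxic (5% CO2/95% N2 chamber, 37 °C). ¹⁸F-labeled tracer (0.5–1.0 MBq/mL in PBS) was added for 1 h at 37 °C. Cells were washed twice with PBS, lysed in 1 M NaOH, and gamma counted. Uptake is expressed as % of added activity; 6 replicates.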

[4] = tested on: MCF7; test: Drug uptake in human MCF7 cells at 0.5 to 1.0 MBq/mL after 1 hr in hypoxic condition by gamma counting; assay type: ADME, cell-based; conditions: mcf7, 1 h; method in brief: as §1
[5] = tested on: MCF7; test: Drug uptake in human MCF7 cells at 0.3 MBq/umol after 1 hr in hypoxic condition by gamma counting; assay type: ADME, cell-based; conditions: mcf7, 1 h
Method in brief: (§2)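 MCF-7 cells were grown in RPMI 1640 with 10% FBS and 1% P/S, seeded at 100,000 cells/well, and cultured 24 h at 37 °C in 5% CO2. They were then kept 4 h in a sealed chamber flushed with 5% CO2/95% N2 (10 L/min, 15 min). ¹⁸F-tracer (0.5–1.0 MBq/mL in PBS) was added for 1 h at 37 °C under hypoxia. Cells were PBS-washed twice, lysed in 1 M NaOH, and gamma-counted; uptake is % of added activity, n=6.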

[6] = tested on: MCF7; test: Drug uptake in human MCF7 cells at 30 GBq/umol after 1 hr in hypoxic condition by gamma counting; assay type: ADME, cell-based; conditions: mcf7, 1 h; method in brief: as §2
[7] = tested on: MCF7; test: Drug uptake in human MCF7 cells at 30 MBq/umol after 1 hr in hypoxic condition by gamma counting; assay type: ADME, cell-based; conditions: mcf7, 1 h; method in brief: as §2
[8] = tested on: MCF7; test: Drug uptake in human MCF7 cells at 0.5 to 1.0 MBq/mL after 1 hr measured 60 mins post wash out in normoxic condition by gamma counting; assay type: ADME, cell-based; conditions: mcf7, 1 h
Method in brief: (§3)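 MCF-7 cells were preconditioned 4 h normoxic or hypoxic (5% CO2/95% N2), then given ¹⁸F tracer (0.5–1.0 MBq/mL) for 1 h at 37 °C. Radioactive medium was replaced with fresh RPMI 1640 (10% FBS) for a further 1 h under the same oxygen condition. Cells were then PBS-washed, lysed in 1 M NaOH and gamma counted. Retained activity is given as % of added.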

[9] = tested on: MCF7; test: Drug uptake in human MCF7 cells at 0.5 to 1.0 MBq/mL after 1 hr measured 60 mins post wash out in hypoxic condition by gamma counting; assay type: ADME, cell-based; conditions: mcf7, 1 h; method in brief: as §3

logD at 0.5 h [1]	Drug metabolism [2]	Drug uptake [3]	Drug uptake [4]	Structure (SMILES)	other results
0.03	20 nmol/min/U	–	–	O=[N+]([O-])c1ccnn1Cc1cn(CCF)nn1	–
–	–	Active	Active	O=[N+]([O-])c1ncccc1NCc1cn(CC[18F])nn1	–
–	–	–	Not Active	O=[N+]([O-])c1ccnn1Cc1cn(CC[18F])nn1	–
-0.41	36 nmol/min/U	–	–	O=[N+]([O-])c1nccn1Cc1cn(CCF)nn1	–
–	–	Active	Active	O=[N+]([O-])c1nccn1Cc1cn(CC[18F])nn1	–
0.04	58 nmol/min/U	–	–	O=[N+]([O-])c1ncccc1NCc1cn(CCF)nn1	–

Continued, compound first:

Structure (SMILES)	logD at 0.5 h [1]	Drug metabolism [2]	Drug uptake [3]	Drug uptake [4]	other results
O=[N+]([O-])c1cnc(NCc2cn(CCF)nn2)s1	0.79	277 nmol/min/U	–	–	–
O=[N+]([O-])c1nccn1CC(O)CF (stereo unspecified) [FLUOROMISONIDAZOLE]	–	37 nmol/min/U	–	–	–
O=[N+]([O-])c1nccn1CC(O)C[18F] (stereo unspecified) [[18F]FLUOROMISONIDAZOLE]	–	–	–	–	Drug uptake [5]: 1.1%; Drug uptake [6]: 3.9%; Drug uptake [7]: 3.2%
O=[N+]([O-])c1cnc(NCc2cn(CC[18F])nn2)s1	–	–	Active	Active	Drug uptake [8]: Active; Drug uptake [9]: Active
